ABCB1 inh: human ABCB1 inhibition, ABCG2 as counter-screen | hit rate 0.067% among 190,000 | CCRF-Adr cells, JC-1 efflux, flow cytometry | AID 1326 | inhibition, % at 6.6 µM; in the data active = inhibition above about 40%;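 note: higher value means more JC-1 retained so stronger ABCB1 efflux block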
Lmaj promast: reduces viability of Leishmania major promastigotes | inhibition, % at 10 µM | resazurin fluorescence viability | hit rate 9% among 200,000 | AID 1063;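 note: promastigotes grown with compound for 44 hours at 28 °C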
GSH bead fluor: GSH bead compound fluorescence profile; hit rate 0.25% among 190,000; GSH beads flow cytometry, compound fluorescence 488/530 nm; hits give high values; fluorescence (KMESF) at 10 µM; in the data active = fluorescence above about 89;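 note: glutathione beads carrying GST-tagged Bcl family fusion proteins plus one bare bead set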
Avidin fluor: avidin bead compound fluorescence profile; AID 1775; Avidin beads, compound fluorescence 488/530 nm, flow cytometry; hits give high values; hit rate 0.38% among 220,000; fluorescence (KMESF) at 10 µM; in the data active = fluorescence above about 47
ABCG2 inh: inhibitors of human ABCG2 transporter, ABCB1 counter-screen; hit rate 0.1% among 190,000; inhibition, % at 6.6 µM; Q9UNQ0; IgMXP3 cells, JC-1 efflux, flow cytometry;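 active = inhibition above 80%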
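Test system: ABCG2 IgMXP3 and barcoded ABCB1 CCRF-Adr cell mix; Schedule: cells with compound and JC-1, 10 min at 25 °C, rotating, no wash; Technique: flow cytometry of retained JC-1 fluorescence; Measure: % inhibition of efflux relative to nicardipine and DMSO; Controls: nicardipine high and DMSO low controls.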
PKD1 inh: inhibitors of human PKD1 kinase; AID 797; Q15139; hit rate 0.056% among 200,000; inhibition, % (no concentration beside the values); PKD1 kinase fluorescence polarization assay
Hits are given with their value; - = inactive; . = no result given. Shown is part of a subset that was picked to be rich in hits. Cut-off read from the data, not from the text of the source, unless noted: active = inhibition above about 50%; inactive = the rest.

SMILES	ABCB1 inh	Lmaj promast	GSH bead fluor	Avidin fluor	ABCG2 inh	PKD1 inh
CCC(C)NCCOCCOc1ccc(Cl)c2ccccc12 (centres undefined)	-	100	-	-	-	-
COc1ccc(S(=O)(=O)N[C@H](C(=O)O)C(C)C)cc1	53.8	-	-	-	-	-
CN(C)/C=C(/C#N)C(=O)c1cccc(Oc2ccc(C(C)(C)C)cc2)c1	-	-	-	-	-	-
Cc1ccc(S(=O)(=O)NCCN(CCNS(=O)(=O)c2ccc(C)cc2)S(C)(=O)=O)cc1	-	-	-	-	-	-
c1ccc(C(c2nnnn2Cc2ccco2)N2CCN(c3nc4ccccc4s3)CC2)cc1 (centres undefined)	-	98.5	-	-	-	-
Cc1ccc(S(=O)(=O)N2CCN(c3ccc([N+](=O)[O-])c4cccnc34)CC2)cc1	-	-	-	-	-	-
CCOc1ccc(CCNC(=O)Cn2cccc2C(=O)c2ccccc2C)cc1OCC	-	61	-	-	-	-
COc1ccc(COc2cc(-c3cccc(OC)c3)nc3ccc(NC(=O)c4ccccc4)cc23)cc1	-	68.4	-	-	-	-
O=C(CN1CCN(c2ccc(F)cc2)CC1)N1CCOCC1	-	-	-	-	-	-
c1ccc(CN2C3=NCCN3c3ccccc32)cc1	-	-	-	-	-	-
Cc1[nH]n(-c2ccccc2)c(=O)c1/C=N/Nc1nncc(-c2ccccc2)n1	-	100	-	.	-	-
Cn1c(-c2nnn(-c3ccc(F)cc3)n2)cc2ccccc21	-	-	-	-	-	-
COc1ccc(NC(=O)CN(C)CC(=O)Nc2cccc(S(=O)(=O)N(C)c3ccccc3)c2)cc1	-	81.4	-	-	-	-
O=C(Nc1ccc(C2CC2(Cl)Cl)cc1)c1ccccc1Br (centres undefined)	-	83.5	-	-	-	-
CCOC(=O)C1=C(N)OC2=C(C(=O)CCC2)C1c1ccccc1OC (centres undefined)	-	-	-	-	-	-
COc1ccc(-n2nc([N+](=O)[O-])c(=NCCc3cccc(C)c3)n2O)cc1	-	81.2	-	.	-	-
COC(=O)c1ccc(N=Cc2c(C(F)(F)F)[nH]n(C)c2=O)cc1	-	-	-	-	-	-
CCCCOc1cc(C)nc(NCc2ccccc2)n1	-	-	-	-	-	-
CCCn1cnc2cc(NC(=O)c3cccs3)ccc21	-	-	-	-	-	-
CCCCC[n+]1ccn(C2=C([O-])c3ccccc3C(=O)/C2=N\S(=O)(=O)c2ccccc2)c1	-	91	-	-	-	-
Cc1ccc(C2CN(c3ccccc3)CC2C(=O)c2ccc(F)cc2)cc1 (centres undefined)	-	-	-	-	-	-
CCOC(=O)C1=C(C)NC(C)=C(C(=O)OCC)C1c1ccc(OC)cc1	-	65	-	-	-	-
O=C(CNC(=O)c1ccc(S(=O)(=O)N2CCCC2)cc1)N/N=C/c1ccccc1Cl	-	94	-	-	-	-
CC1(C)C(=O)Nc2ccccc2N1C(=O)COC(=O)c1ccc(Cl)c(S(=O)(=O)NCc2ccccc2)c1	-	99	-	-	-	-
COc1ccc(Nc2nc(N3CCCCC3)nc3ccccc23)c(OC)c1	-	97	-	-	-	-
SMILES	ABCB1 inh	Lmaj promast	GSH bead fluor	Avidin fluor	ABCG2 inh	PKD1 inh
O=C(O)c1cc2c([nH]c1=O)CCCC2	-	-	-	-	-	-
Cc1ccc(CNC(=O)c2ccc(CNc3c(N4CCCC4)c(=O)c3=O)cc2)cc1	-	-	-	-	-	-
O=C(COC(=O)c1cc2ccccc2cc1O)Nc1cccnc1Cl	-	62.9	-	-	-	-
CN(C)c1ccc(C(C(=O)NC(C)(C)C)N(C(=O)c2csnn2)C2CC2)cc1 (centres undefined)	-	53	-	-	-	-
COc1cc(CNc2ncn[nH]2)ccc1OCc1cccc(C)c1	-	-	-	-	-	-
Cc1ccccc1CSCC(Nc1ccc(C(=O)O)cc1[N+](=O)[O-])C(=O)O (centres undefined)	-	-	-	-	-	-
COc1ccc(OC)c(-c2nc(C(N)=O)c3[nH]c(=O)n(-c4ccc(F)cc4)c3n2)c1	-	-	-	-	-	-
COC(=O)c1cc(C(=O)OC)cc(-n2c(C)cc(C(=O)CC#N)c2C)c1	-	95.4	-	-	-	-
CC(C)c1[nH]nc2c1C(c1cccnc1)C(C#N)=C(N)O2 (centres undefined)	-	-	-	-	-	-
Cc1cc(C)c2[nH]c(=O)c(CN(Cc3cccnc3)C(=S)NCCCN(C)C)cc2c1	-	-	-	-	-	-
O=C(c1nnsc1S(=O)(=O)c1ccc(Cl)cc1)N1CCOCC1	-	100	-	-	-	-
O=C(c1cnc2n(c1=O)CCS2)N1CCN(c2ccccc2Cl)CC1	-	-	-	-	-	-
N#CCCN1CCN(Cc2cc(-c3ccccc3)ccc2O)CC1	-	91	-	-	-	-
c1ccc2c(Nc3ccc4c(c3)OCCO4)c3c(nc2c1)CCC3	-	87.9	-	-	-	-
COc1cccc(C(=O)/C=C/c2ccc(OCC#N)c(OC)c2)c1	-	99.7	-	-	-	-
COc1ccc(CCNc2ccc(N3C(=O)CC(C)C3=O)cc2[N+](=O)[O-])cc1OC (centres undefined)	-	-	-	-	-	-
Cc1cc(C)c2c(N)c(C(=O)C(C)(C)C)sc2n1	-	97	-	-	-	-
COc1ccc(C2c3c(-c4ccccc4O)n[nH]c3C(=O)N2Cc2ccco2)cc1 (centres undefined)	.	.	.	-	.	.
O=c1[nH]nc(-c2ccccc2)c2ccccc12	.	.	.	-	.	.
CN1/C(=C\C(=O)C(F)F)C(C)(C)c2ccccc21	-	-	-	-	-	-
Cc1ccccc1Nc1cc(C(=O)NCc2ccco2)c2ccccc2n1	-	76	-	-	-	-
Oc1ccc(COCc2ccccc2)c2cccnc12	-	101	-	-	-	-
COC(=O)Cc1c(C)[nH]n(-c2cc(Cl)cc(Cl)c2)c1=O	-	-	-	-	-	-
O=C(NCc1nc2ccccc2[nH]1)C1=C[C@@H](c2ccccc2)C[C@@H](OCc2ccc(CO)cc2)O1	-	85.2	-	-	-	-
O=C(NCCCN1CCOCC1)c1ccc(Br)cc1Br	-	81	-	-	-	-
C=CCN1C(=O)C(CC(=O)Nc2ccc(OCCC)cc2)N(CCCN2CCN(Cc3ccccc3)CC2)C1=S (centres undefined)	-	100	-	-	-	-
Cc1ccc(CC2CC(=O)N(c3nc4ccccc4n3C)C2=O)cc1 (centres undefined)	-	-	-	-	-	-
